# Measured values from the M2OR odorant receptor database.
# Key:
# Settings in all cases: stereoisomer not certain
# OR2T10 (Homo sapiens) = biological target: T1, OR2T10 (Homo sapiens) (UniProt Q8NGZ9)
# T1 sequence (whole entry): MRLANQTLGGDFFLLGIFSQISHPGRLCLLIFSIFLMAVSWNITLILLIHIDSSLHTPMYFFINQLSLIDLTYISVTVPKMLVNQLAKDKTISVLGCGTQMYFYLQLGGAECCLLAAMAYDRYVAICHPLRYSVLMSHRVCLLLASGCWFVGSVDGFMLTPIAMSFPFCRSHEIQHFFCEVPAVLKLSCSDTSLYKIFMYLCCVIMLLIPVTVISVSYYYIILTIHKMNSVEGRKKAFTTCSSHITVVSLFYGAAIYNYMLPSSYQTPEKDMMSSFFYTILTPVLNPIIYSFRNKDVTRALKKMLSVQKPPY
# Outline: (§1)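 Assay methods differ from source to source, frequently being transient luciferase assays in mammalian cell lines. For each receptor–molecule pair, the label responsive (active) applies when the original authors judged the measured signal statistically different from baseline, and non-responsive (inactive) applies otherwise.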
# OR2M7 (Homo sapiens) = biological target: T2, OR2M7 (Homo sapiens) (UniProt Q8NG81)
# T2 sequence (whole entry): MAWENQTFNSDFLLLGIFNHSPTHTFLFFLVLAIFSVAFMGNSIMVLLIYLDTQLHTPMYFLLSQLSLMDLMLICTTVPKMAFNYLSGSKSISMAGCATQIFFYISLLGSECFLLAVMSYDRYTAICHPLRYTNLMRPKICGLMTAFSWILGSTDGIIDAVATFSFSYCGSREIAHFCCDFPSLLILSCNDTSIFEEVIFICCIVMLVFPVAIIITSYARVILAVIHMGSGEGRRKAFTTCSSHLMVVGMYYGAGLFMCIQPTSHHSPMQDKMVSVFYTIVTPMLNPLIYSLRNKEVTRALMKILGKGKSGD
# Outline: as §1
# OR2S2 (Homo sapiens) = biological target: T3, OR2S2 (Homo sapiens) (UniProt Q9NQN1)
# T3 sequence (whole entry): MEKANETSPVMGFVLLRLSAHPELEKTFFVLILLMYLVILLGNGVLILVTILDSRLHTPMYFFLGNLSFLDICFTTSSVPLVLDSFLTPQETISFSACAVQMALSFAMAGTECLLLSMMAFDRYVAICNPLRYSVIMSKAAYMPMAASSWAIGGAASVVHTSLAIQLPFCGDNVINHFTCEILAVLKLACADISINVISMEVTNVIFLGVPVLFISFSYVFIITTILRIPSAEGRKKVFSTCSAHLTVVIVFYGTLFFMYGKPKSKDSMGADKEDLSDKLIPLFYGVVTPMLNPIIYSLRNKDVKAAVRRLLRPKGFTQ
# Outline: as §1
# OR2T1 (Homo sapiens) = biological target: T4, OR2T1 (Homo sapiens) (UniProt O43869)
# T4 sequence (whole entry): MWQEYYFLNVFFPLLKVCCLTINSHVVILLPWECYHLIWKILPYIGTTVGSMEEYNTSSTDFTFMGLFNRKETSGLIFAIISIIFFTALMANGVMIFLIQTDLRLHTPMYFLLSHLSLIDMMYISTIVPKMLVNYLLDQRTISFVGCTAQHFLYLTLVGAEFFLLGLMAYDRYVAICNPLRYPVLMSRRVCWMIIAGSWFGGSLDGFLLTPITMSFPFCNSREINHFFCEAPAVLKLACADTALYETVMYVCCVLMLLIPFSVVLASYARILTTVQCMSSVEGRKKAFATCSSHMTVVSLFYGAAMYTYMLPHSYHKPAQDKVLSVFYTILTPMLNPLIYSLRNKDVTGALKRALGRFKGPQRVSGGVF
# Outline: as §1
# OR2T11 (Homo sapiens) = biological target: T5, OR2T11 (Homo sapiens) (UniProt Q8NH01)
# T5 sequence (whole entry): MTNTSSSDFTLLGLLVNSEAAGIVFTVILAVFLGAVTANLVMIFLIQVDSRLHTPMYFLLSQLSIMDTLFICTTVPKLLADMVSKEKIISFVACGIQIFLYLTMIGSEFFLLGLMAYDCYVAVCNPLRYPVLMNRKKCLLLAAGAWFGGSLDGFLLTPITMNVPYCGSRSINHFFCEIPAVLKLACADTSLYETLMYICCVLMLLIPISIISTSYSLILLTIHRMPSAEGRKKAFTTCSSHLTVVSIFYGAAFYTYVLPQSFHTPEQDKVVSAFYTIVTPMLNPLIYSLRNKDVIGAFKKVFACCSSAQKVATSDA
# Outline: as §1
# OR2T12 (Homo sapiens) = biological target: T6, OR2T12 (Homo sapiens) (UniProt Q8NG77)
# T6 sequence (whole entry): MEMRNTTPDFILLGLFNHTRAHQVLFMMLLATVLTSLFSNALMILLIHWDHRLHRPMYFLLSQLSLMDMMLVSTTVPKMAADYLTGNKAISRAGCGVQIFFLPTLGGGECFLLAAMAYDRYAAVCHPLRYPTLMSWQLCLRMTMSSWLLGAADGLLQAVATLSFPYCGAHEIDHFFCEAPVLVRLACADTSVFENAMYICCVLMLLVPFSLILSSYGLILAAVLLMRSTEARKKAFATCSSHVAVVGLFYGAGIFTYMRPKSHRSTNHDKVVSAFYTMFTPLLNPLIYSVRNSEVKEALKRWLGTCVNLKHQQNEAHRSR
# Outline: as §1
# OR2T2 (Homo sapiens) = biological target: T7, OR2T2 (Homo sapiens) (UniProt Q6IF00)
# T7 sequence (whole entry): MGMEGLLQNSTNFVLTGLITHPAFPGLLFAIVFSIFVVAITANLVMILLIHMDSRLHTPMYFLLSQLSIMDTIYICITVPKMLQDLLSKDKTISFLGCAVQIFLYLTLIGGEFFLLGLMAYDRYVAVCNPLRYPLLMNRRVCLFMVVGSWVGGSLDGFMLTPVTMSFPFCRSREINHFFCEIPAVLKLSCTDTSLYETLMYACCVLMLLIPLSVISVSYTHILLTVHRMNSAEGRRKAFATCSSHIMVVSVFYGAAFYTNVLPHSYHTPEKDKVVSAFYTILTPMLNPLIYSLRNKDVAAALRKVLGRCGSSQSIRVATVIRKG
# Outline: as §1
# OR2T27 (Homo sapiens) = biological target: T8, OR2T27 (Homo sapiens) (UniProt Q8NH04)
# T8 sequence (whole entry): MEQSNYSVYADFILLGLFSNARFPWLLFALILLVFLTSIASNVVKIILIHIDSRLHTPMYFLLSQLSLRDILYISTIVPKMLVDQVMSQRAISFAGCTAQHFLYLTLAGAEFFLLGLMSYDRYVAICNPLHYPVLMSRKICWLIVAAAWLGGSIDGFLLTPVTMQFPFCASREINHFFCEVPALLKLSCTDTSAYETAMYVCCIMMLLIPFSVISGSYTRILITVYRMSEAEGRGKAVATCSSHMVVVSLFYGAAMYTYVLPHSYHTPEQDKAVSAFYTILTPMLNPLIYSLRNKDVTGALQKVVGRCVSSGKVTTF
# Outline: as §1
# OR2T29 (Homo sapiens) = biological target: T9, OR2T29 (Homo sapiens) (UniProt Q8NH02)
# T9 sequence (whole entry): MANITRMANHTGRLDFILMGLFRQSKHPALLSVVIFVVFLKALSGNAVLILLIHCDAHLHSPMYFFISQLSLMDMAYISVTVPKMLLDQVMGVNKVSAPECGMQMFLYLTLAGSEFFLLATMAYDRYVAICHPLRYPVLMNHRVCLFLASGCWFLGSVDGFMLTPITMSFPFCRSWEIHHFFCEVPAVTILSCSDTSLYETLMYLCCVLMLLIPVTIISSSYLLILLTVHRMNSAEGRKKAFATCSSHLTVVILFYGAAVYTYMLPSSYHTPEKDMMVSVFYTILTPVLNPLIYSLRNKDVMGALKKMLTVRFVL
# Outline: as §1
# OR2T3 (Homo sapiens) = biological target: T10, OR2T3 (Homo sapiens) (UniProt Q8NH03)
# T10 sequence (whole entry): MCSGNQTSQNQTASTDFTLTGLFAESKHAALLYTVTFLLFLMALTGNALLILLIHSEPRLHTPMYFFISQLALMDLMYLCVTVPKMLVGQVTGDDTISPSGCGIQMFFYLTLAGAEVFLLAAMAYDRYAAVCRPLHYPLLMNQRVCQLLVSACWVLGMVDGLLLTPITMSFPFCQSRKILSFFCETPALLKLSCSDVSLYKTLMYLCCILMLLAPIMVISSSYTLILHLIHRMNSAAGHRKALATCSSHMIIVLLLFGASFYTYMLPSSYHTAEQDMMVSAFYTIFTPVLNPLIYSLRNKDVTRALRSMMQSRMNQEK
# Outline: as §1
compound,measurement,setting,value
CCCCCC1COCCC1OC(C)=O (centres undefined),odorant receptor agonist call,OR2T10 (Homo sapiens),inactive
OCc1ccccc1,odorant receptor agonist call,OR2T10 (Homo sapiens),inactive
CCCCCC(=O)C(C)C(C)=O (centres undefined),odorant receptor agonist call,OR2M7 (Homo sapiens),inactive
same,odorant receptor agonist call,OR2S2 (Homo sapiens),inactive
same,odorant receptor agonist call,OR2T1 (Homo sapiens),inactive
same,odorant receptor agonist call,OR2T10 (Homo sapiens),inactive
same,odorant receptor agonist call,OR2T11 (Homo sapiens),inactive
same,odorant receptor agonist call,OR2T12 (Homo sapiens),inactive
same,odorant receptor agonist call,OR2T2 (Homo sapiens),inactive
same,odorant receptor agonist call,OR2T27 (Homo sapiens),inactive
same,odorant receptor agonist call,OR2T29 (Homo sapiens),inactive
same,odorant receptor agonist call,OR2T3 (Homo sapiens),inactive
CCc1ccc(CC(C)(C)C=O)cc1,odorant receptor agonist call,OR2T10 (Homo sapiens),inactive
CC(CC=O)c1ccc(C(C)(C)C)cc1 (centres undefined),odorant receptor agonist call,OR2T10 (Homo sapiens),inactive
CC(=O)OCc1ccccc1,odorant receptor agonist call,OR2M7 (Homo sapiens),inactive
same,odorant receptor agonist call,OR2T10 (Homo sapiens),inactive
CC1CC(C)(c2ccccc2)CO1 (centres undefined),odorant receptor agonist call,OR2T10 (Homo sapiens),inactive
CCCCCCCCC(OC(C)=O)OC(C)=O,odorant receptor agonist call,OR2T10 (Homo sapiens),inactive
CC(=O)C=CC1=C(C)CCCC1(C)C,odorant receptor agonist call,OR2T10 (Homo sapiens),inactive
